Source: PubChem
Sampled rows, rich in hits. Any-hit rate of the full collection: about 2.6%.
TCR-CD3 inh: blocks the human TCR-CD3 interaction. TAMRA-labeled TCR probe fluorescence, biochemical. inhibition, % at 9.4 µM. hit rate 0.37% among 360,000. AID 651800; in the data active = inhibition above about 19%;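 also: recombinant mutant TCR 2C K166C tagged with TAMRA read by polarization; 0% = receptor in buffer alone and 100% = receptor with positive control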
ABHD4 inh: inhibits mouse alpha/beta hydrolase domain 4 | Q8VD66 | purified mABHD4, FP-Rh probe fluorescence polarization | inhibition, % at 8.92 µM | hit rate 0.54% among 370,000 | AID 720543;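 active = inhibition exceeding the mean over every tested compound plus 3 SD, cut at about 30% in these data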;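 also: 0% = plate median of compound wells and 100% = S159A mutant with DMSO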
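system = mouse ABHD4 enzyme, wild type | medium = HEPES pH 7.0, NaCl, Pluronic buffer | also added = FP-Rh probe | incubation = Enzyme–compound pre-incubation 45 min, then probe 60 min, both 25 °C | technique = fluorescence polarization, excitation 525 nm, emission 598 nm, BODIPY TMR filters | controls = S159A mutant high control, sample median low control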
PRMT1 inh: blocks human protein arginine methyltransferase 1. Q99873. recombinant PRMT1, activity-based probe fluorescence polarization. inhibition, % at 2.79 µM. hit rate 1.3% among 370,000;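 active = inhibition above about 21% made by adding two undisclosed values, limit read from the data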
HTRA1 inh: HTRA1 (human) protease inhibition | recombinant HTRA1, FP-rhodamine activity-based probe, fluorescence polarization | inhibition, % at 5.96 µM | hit rate 0.5% among 340,000 | AID 504803; in the data active = inhibition above about 36%;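 also: 0% = enzyme with DMSO and 100% = wells lacking enzyme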
Target sequence (Q92743 whole entry, looked up): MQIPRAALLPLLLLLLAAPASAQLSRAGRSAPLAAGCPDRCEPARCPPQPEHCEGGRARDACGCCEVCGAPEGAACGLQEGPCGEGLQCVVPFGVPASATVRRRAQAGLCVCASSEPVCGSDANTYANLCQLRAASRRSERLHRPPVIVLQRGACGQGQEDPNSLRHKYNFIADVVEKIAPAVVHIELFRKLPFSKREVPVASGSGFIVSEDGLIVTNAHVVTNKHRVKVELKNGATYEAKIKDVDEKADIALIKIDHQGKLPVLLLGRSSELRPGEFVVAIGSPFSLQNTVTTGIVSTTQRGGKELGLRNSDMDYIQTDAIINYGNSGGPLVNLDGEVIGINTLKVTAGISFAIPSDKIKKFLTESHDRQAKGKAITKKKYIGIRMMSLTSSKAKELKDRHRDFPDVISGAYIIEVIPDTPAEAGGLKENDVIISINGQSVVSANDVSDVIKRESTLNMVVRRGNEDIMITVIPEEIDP
SIAE inh: human SIAE inhibition, primary screen; hit rate 0.69% among 370,000; inhibition, % at 9.66 µM; SIAE FP-Rh probe binding, fluorescence polarization; Q9HAT2; AID 1053197;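 active = inhibition above a cutoff: mean of compounds within the control limits plus 3 SD of those, cut at about 17% in these data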;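 also: 0% = plate median of compound wells and 100% = probe without SIAE protein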
PRMT1 confirm: PRMT1 (human) inhibition, FP confirmation; shares compounds with PRMT1 inh; recombinant His-PRMT1, activity-based probe fluorescence polarization; inhibition, % at 2.79 µM; hit rate 42% among 3,300; AID 687036;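 active = mean inhibition across replicates above the hit cutoff derived for the earlier primary screen, cut at about 22% in these data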
Numbers without * were called inactive; . = not tested or not shown.

SMILES	TCR-CD3 inh	ABHD4 inh	PRMT1 inh	HTRA1 inh	SIAE inh	PRMT1 confirm
N#CCc1c(C#N)c(N)nc(N2CCN(C=O)CC2)c1C#N	3	4	35*	8	-3	-3
CCOc1ccc2nc3sc(C(=O)N4CCOCC4)c(N)c3cc2c1	-6	4	28*	0	1	3
Cc1ccc(C(=O)Nc2nnc(CC(=O)N/N=C/c3ccncc3)s2)cc1	11	-12	-1	-24	-12	.
CCCC1CCC2(CCCN2CCOC(=O)Nc2ccc(F)cc2)CC1 (stereo not given)	.	4	-4	.	1	.
Cc1ccc(/C=c2\sc3n(c2=O)CN(c2ccc(Br)cc2)CN=3)o1	2	22	36*	1	-1	5
COc1ccc(NC(=O)CC2SC(=O)NC2=O)cc1 (stereo not given)	2	4	53*	9	0	66*
CCOc1ccc(-c2cc(C(=O)OC)c3n(c2=O)CCC3)cc1	.	1	-3	.	1	.
N#Cc1c(SCC(=O)Nc2ccc(C(F)(F)F)cc2)sc2c(O)cc(=O)[nH]c12	-4	-2	14	-22	-12	.
CC(=O)Nc1ccc(S(=O)(=O)/N=C2/NC(=O)/C(=C\c3ccco3)S2)cc1	15	15	35*	-4	-45	13
Cc1nnc(SCC2=C(C(=O)O)N3C(=O)C(NC(=O)COc4ccccc4)C3SC2)s1 (stereo not given)	-1	10	38*	4	5	69*
O=C(c1ccc(-c2ccc([N+](=O)[O-])cc2)o1)N1CCCCC1	-4	3	46*	0	0	11
CCN(CC)c1ccc(C=Nn2c(-c3ccc(F)cc3)n[nH]c2=S)c(O)c1	.	21	37*	.	5	35*
NC(=O)C1Cc2ccccc2CN1C(=O)c1cccc(Oc2ccccc2)c1 (stereo not given)	-1	3	106*	-3	1	7
CC(C)(C)c1ccc(S(=O)(=O)N2CCCC2C(=O)N2CCc3ccccc3C2)cc1 (stereo not given)	.	-2	-3	.	-1	.
S=C(NCCCc1cnc[nH]1)NCCCN(Cc1ccccc1)c1ccc(Br)cn1	-3	1	2	.	9	.
CC1CC2=C(NC(=S)NC2c2ccc(F)cc2)/C(=C/c2ccc(F)cc2)C1 (stereo not given)	4	6	49*	-15	0	22*
C[C@H]1[C@@H](O)CC[C@@]23CCCN2C(=O)CCC[C@@H]13	.	-1	-3	.	-3	.
Cc1ccc(CN2C(C(=O)NC3CCCC3)CSCCS2(=O)=O)cc1 (stereo not given)	.	6	5	.	-6	.
O=C(NCCNC(=O)c1ccccn1)c1ccc(Cl)cc1	9	-1	0	3	2	.
CCOC(=O)c1sc(NC(=O)CSc2n[nH]c(-c3ccncc3)n2)c(C#N)c1C	1	-3	-3	-7	-6	.
Cc1cccc(Cn2cc(CN3CC(N4CCN(CCOC(=O)c5cc6ccccc6o5)CC4)CS3(=O)=O)nn2)c1 (stereo not given)	.	-2	2	.	-1	.
C=C(C)C(=O)N1CC2(CC(c3cccc(NC(=O)CC(c4ccccc4)c4ccccc4)c3)=NO2)C[C@H]1C(N)=O (stereo not given in full)	9	-8	0	-13	-5	.
O=C1/C(=C\c2ccc(O)cc2)SC(=S)N1Cc1ccccc1	-11	-20	3	-17	2	.
COc1ccc(-c2nc3ccccc3c(=O)n2Cc2ccccc2)cc1COc1ccc(NC(C)=O)cc1	.	2	4	.	1	.
COC(=O)N/N=C/c1cn(Cc2ccc(F)cc2)c2ccccc12	5	1	-1	1	7	.
SMILES	TCR-CD3 inh	ABHD4 inh	PRMT1 inh	HTRA1 inh	SIAE inh	PRMT1 confirm
CN(C)CCN(C(=O)c1ccc(S(=O)(=O)N2CCc3ccccc32)cc1)c1nc2ccc(F)cc2s1	7	-11	50*	-26	-5	1
COc1cc(/C=C2\S/C(=N/S(=O)(=O)c3ccc(C)cc3)NC2=O)c([N+](=O)[O-])cc1OC	9	10	27*	4	-21	2
O=C(Nc1nncs1)c1cc(-c2ccco2)nc2ccccc12	7	3	36*	2	-4	9
c1cc(SSc2ccncc2)ccn1	3	7	87*	3	7	83*
CCN(C(=O)C(C)N1C(=O)/C(=C/c2ccco2)SC1=S)C1CCS(=O)(=O)C1 (stereo not given)	2	21	26*	23	2	6
COc1ccc(CN(C)C(=O)C2CCCN(c3nc4ccccc4o3)C2)cc1 (stereo not given)	.	1	-10	.	-2	.
